Consider two compounds from paper PMC4756412 (Journal of pharmaceutical sciences, 2016).

Data set [1] relates to blood-brain barrier. The note with it: completely reversed by 4 h following treatment; cited from earlier work.
For data set [2], the system named is blood-brain barrier. The data set is described as follows: MRI of Gd-DTPA brain deposition after i.v. peptide. The class given is in vivo, Balb/c mice.
Data set [3] relates to MDCK-II cell monolayers. Kind of data set: Inhibition of junction resealing in MDCK cell monolayers. Type of data set: cell-based, canine. The conditions noted are these: peptide 1.0 mM apical and basolateral, TEER, 5- and 6-h time points.
For data set [4], the system named is blood-brain barrier. Kind of data set: NIRF imaging of IRdye800cw-PEG and R800 brain deposition. The conditions noted are these: 0.01 mmol/kg peptide i.v., ex vivo brain-to-plasma fluorescence ratio. The class given is in vivo, mice. An outline of the steps:
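Mice received test compound 0.010 mmol/kg or PBS i.v. After 5 min, IRDye 800CW PEG (~25 kDa, 0.01 μmol/kg) and R800 (P-gp substrate, 0.032 μmol/kg) were given i.v. Mice were killed by cardiac perfusion of 10% formaldehyde 20 min after treatment. Brains were imaged ex vivo by near-infrared scanner, and ROI fluorescence per unit tissue was divided by fluorescence per μL blood at the same time point.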

The subject of data set [5] is MDCK-II cell monolayers. The data set is described as follows: Direct junction modulation of intact MDCK cell monolayers. Type of data set: cell-based, canine. The conditions noted are these: peptide 1.0 mM, Ca2+-sufficient buffer, 7- and 8-h time points. Put shortly:
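MDCK-II cells were seeded at 75,000 cells/well on 0.4 μm polyester Transwell membranes and grown 5–8 days, with starting TEER of 280–320 ohm.cm². Monolayers were washed in HBSS (25 mM glucose, 2 mM CaCl₂, 0.75 mM MgSO₄, 10 mM HEPES), with no Ca²⁺-free step. They were then exposed apically and basolaterally to test compound (1.0 mM) or none, and TEER was read hourly for 6–8 h by voltohmmeter.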

Data set [6] deals with blood-brain barrier. The data set is described as follows: In-situ rat brain perfusion, 14C-mannitol brain delivery. The class given is in vivo, Sprague-Dawley rats. The conditions noted are these: peptide 1.0 mM, 240-s perfusion, then 240-s 14C-mannitol. Put shortly: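 Sprague-Dawley rats were anaesthetised i.p. with ketamine 100 mg/kg plus xylazine 5 mg/kg. Perfusion via a left common carotid cannula at 5.0 mL/min began right after cardiac puncture: 20-s saline, 240-s test compound (1.0 mM) or vehicle, 240-s ¹⁴C-mannitol, then 5-s saline wash. Perfusate was filter-sterilised and oxygenated (95% air/5% CO₂, 37 °C). Rectal temperature was held at 36.5 ± 0.5 °C.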

The nature of data set [7]: Peptide stability in rat plasma. The class given is in vitro ADME. The conditions noted are these: rat plasma (NaHeparin). Put shortly: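 Test compound in DMSO was spiked into heparinised rat plasma (final DMSO 0.6%) and shaken at 50 rpm at 37 °C for up to 8 or 72 h, about 2–3 half-lives. Samples were deproteinised with ACN:H₂O:EtOAc (6:1:1) and centrifuged at 17226 g. Remaining peptide was quantified by LC-MS/MS against a peptide internal standard, and half-life was calculated.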

Where [8] appears, read: 0.01 mmol/kg i.v., AUC over 42 min, posterior, midbrain, anterior.
Where [9] appears, read: 0.001, 0.0032, 0.01 mmol/kg i.v., 42-min session.

“Also recorded” adds a separate entry of the source. Bridge positions count the residues as written; N and C are the ends. Peptide text beside a SMILES is read from it.

Regarding “Ac-CDTPPVC-NH2 (disulfide 1-7 (inferred); SMILES CC(=O)N[C@H]1CSSC[C@@H](C(N)=O)NC(=O)[C@H](C(C)C)NC(=O)[C@@H]2CCCN2C(=O)[C@@H]2CCCN2C(=O)[C@H]([C@@H](C)O)NC(=O)[C@H](CC(=O)O)NC1=O) [ADTC5]”, the “duration for which BBB modulation was observed” value in the data set on blood-brain barrier [1] is on record as 2 h.
In general, half-life refers to the time needed for the level to fall by half in the phase considered. Higher therefore signals slow decline. Turning to `CC(=O)N[C@@H](CO)C(=O)N[C@@H](Cc1c[nH]cn1)C(=O)N[C@@H](C)C(=O)N[C@H](C(=O)N[C@@H](C)C(=O)N[C@@H](CO)C(N)=O)C(C)C` [HAV4] (Ac-SHAVAS-NH2), in the data set with blood-brain barrier [2] (setting [8]), the “Gd-DTPA enhancement after 1-h peptide pretreatment” value is “did not produce any Gd-DTPA enhancement” and the “Gd-DTPA enhancement after 2-h peptide pretreatment” value is on record as “did not produce any Gd-DTPA enhancement”. The “maximum enhancement of Gd-DTPA compared to background at 0 time point” value with blood-brain barrier [2] (0.010 mmol/kg i.v., posterior region, Gd-DTPA 0.4 mmol/kg, 42-min MRI session) is listed as “up to fivefold”. In addition, the “duration of BBB modulation (Gd-DTPA)” value in the data set on blood-brain barrier [2] (0.01 mmol/kg i.v., various pretreatment times, MRI) is under 1 h. In addition, in the data set with blood-brain barrier [2] (setting [9]), the “AUC of Gd-DTPA deposition vs vehicle, anterior region” value is given as “significantly higher than those of the vehicle group at all peptide doses examined”; the “AUC of Gd-DTPA deposition vs vehicle, midbrain” value is “only treatment with 0.01 mmol/kg showed significant enhancement compared to vehicle”; the “AUC of Gd-DTPA deposition vs vehicle, posterior region” value is “significantly higher than those of the vehicle group at all peptide doses examined”. In addition, the “increase in brain delivery of Gd-DTPA” value with blood-brain barrier [2] (following peptide treatment) was 3-4 fold. In addition, the “inhibition of junction resealing compared to HBSS” value in the data set with MDCK-II cell monolayers [3] is reported as “significantly inhibited the resealing; also recorded: inhibited the junction resealing”. In addition, the “brain deposition of IRdye800cw-PEG, 5-min pretreatment” value in the data set with blood-brain barrier [4] was “higher than in saline-treated controls”. Further, the “lowering of TEER of intact monolayers compared to HBSS” value in the data set on MDCK-II cell monolayers [5] is “lowered the TEER values significantly”. The “passage of 14C-mannitol into rat brain compared to vehicle” value in the data set on blood-brain barrier [6] is “significantly enhanced”. Besides, in data set [7], the half-life is 2.4 h.
